From article PMC3855444 (Bioorganic & medicinal chemistry, 2013)

What follows are compounds tested on UDP-glucuronosyltransferase (UGT). Conditions: 100 μM, HLM.
Type: in vitro ADME, human

| SMILES | inhibition of UGT activity, parent versus methylated analogue, in words |
| --- | --- |
| COc1cc(O)c2c(c1)O[C@H](c1ccc(O)c3c1[C@@H](CO)[C@H](c1ccc(O)c(OC)c1)O3)[C@@H](O)C2=O [compound 12, 7-O-Methylisosilychristin] | more potent than isosilychristin (11) |

These compounds were tested on hepatitis C virus (JFH-1). Conditions: Huh7.5.1 cells infected with JFH-1 (MOI 0.05), HCV core protein at 72 h.
Type: cell-based
Summary of the method: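 Huh7.5.1 cells (150,000 per well) were plated and infected with JFH-1 the next day at 0.05 focus forming units per cell. After 5 h the inoculum was replaced with fresh medium containing test compound at three concentrations chosen from the 72 h ATP-based cytotoxicity data. Lysates were harvested 72 h later, loaded at equal total protein, and probed for HCV core by Western blot.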

| SMILES | anti-HCV activity upon methylation relative to the corresponding parent compound |
| --- | --- |
| COc1cc(O)c2c(c1)O[C@H](c1ccc3c(c1)O[C@H](c1ccc(O)c(OC)c1)[C@@H](CO)O3)[C@@H](O)C2=O [compound 2, 7-O-Methylsilybin A] | retained |
| COc1cc(O)c2c(c1)O[C@H](c1ccc3c(c1)O[C@@H](c1ccc(O)c(OC)c1)[C@H](CO)O3)[C@@H](O)C2=O [compound 4, 7-O-Methylsilybin B] | reduced |
| COc1cc(O)c2c(c1)O[C@H](c1ccc3c(c1)O[C@H](CO)[C@@H](c1ccc(O)c(OC)c1)O3)[C@@H](O)C2=O [compound 6, 7-O-Methylisosilybin A] | reduced |
| COc1cc(O)c2c(c1)O[C@H](c1ccc3c(c1)O[C@@H](CO)[C@H](c1ccc(O)c(OC)c1)O3)[C@@H](O)C2=O [compound 8, 7-O-Methylisosilybin B] | slight enhancement |
| COc1cc(O)c2c(c1)O[C@H](c1cc(O)c3c(c1)[C@@H](CO)[C@H](c1ccc(O)c(OC)c1)O3)[C@@H](O)C2=O [compound 10, 7-O-Methylsilychristin] | improved anti-HCV activity |
| COc1cc(O)c2c(c1)O[C@H](c1ccc(O)c3c1[C@@H](CO)[C@H](c1ccc(O)c(OC)c1)O3)[C@@H](O)C2=O [compound 12, 7-O-Methylisosilychristin] | improved anti-HCV activity |
